Shown are actives, neighbours in structure and some others; about 0.58% of the full set was active somewhere.
zfTRPN1 agonist – zebrafish TRPN1 (NompC) channel agonism; HEK293 zebrafish TRPN1-YFP, Fluo-8 calcium fluorescence; 100% = response to 87 µM carbachol; activation, % at 3 µM; 220,000 compounds, 0.18% hits; AID 1424;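 active = activation above its plate's cutoff, the mean activation of test wells on that plate plus 3 SD, cut at about 19% in these data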;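 note: 0% = DMSO alone and 100% = 87 µM carbachol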
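Control set: carbachol 87 µM as high control, DMSO as low control; system: HEK293 stable line with zebrafish TRPN1-YFP; read-out: % activation versus carbachol response; detection: intracellular calcium fluorescence with Fluo-8; doses: single test compound dose, 3 µM nominal, 0.3% DMSO; schedule: dye 1 h 37 °C plus 30 min RT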
V1R ag counter – counter-screen for oxytocin receptor agonists: human V1a receptor agonists; P37288; CHO-V1R cells, Fluo-8 calcium fluorescence, agonist mode; 0% DMSO, 100% 3 nM vasopressin; activation, % at 3 µM; 320,000 compounds, 0.25% hits;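 active = activation above the mean activation of all tested compounds plus 3 SD, per screening run, cut at about 20% in these data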;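 note: signal is peak over basal fluorescence ratio across a 100 second FLIPR read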
Target sequence (P37288 whole entry, looked up): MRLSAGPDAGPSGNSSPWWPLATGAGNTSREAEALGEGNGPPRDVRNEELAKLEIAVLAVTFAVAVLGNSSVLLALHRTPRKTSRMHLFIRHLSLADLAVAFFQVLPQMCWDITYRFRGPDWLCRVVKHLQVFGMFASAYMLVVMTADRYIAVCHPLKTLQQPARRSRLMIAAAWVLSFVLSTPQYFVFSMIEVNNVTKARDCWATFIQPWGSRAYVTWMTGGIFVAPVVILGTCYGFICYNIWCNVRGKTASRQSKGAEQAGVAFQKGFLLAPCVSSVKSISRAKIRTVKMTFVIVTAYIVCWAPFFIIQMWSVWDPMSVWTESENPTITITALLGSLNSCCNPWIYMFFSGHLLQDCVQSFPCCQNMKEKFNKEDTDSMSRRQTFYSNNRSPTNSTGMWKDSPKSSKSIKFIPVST
TRPML3 agonist – activates the human TRPML3 channel. Q8TDD5. HEK293 TRPML3-YFP, Fluo-8 calcium fluorescence; 100% = the carbachol control signal. activation, % at 3 µM. 220,000 compounds, 0.29% hits. AID 1448;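 active = activation above its plate's cutoff, the mean activation of the plate's test wells plus 3 SD, cut at about 12% in these data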;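 note: 0% = DMSO only wells and 100% = carbachol wells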
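Material: HEK293 cells stably carrying human TRPML3-YFP; compound dosing: single dose, 3 µM final nominal compound, 0.3% DMSO final; incubation: 1-h 37 °C dye load, 5-s basal, 120-s post-compound reads; technique: Fluo-8 intracellular calcium fluorescence, excitation 470-495 nm, emission 515-575 nm; read-out basis: percent activation from peak-to-basal fluorescence ratio, scaled between DMSO and carbachol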
OXTR agonist – human OXTR agonism | P30559 | activation, % at 3 µM | CHO-OTR cells, Fluo-8 calcium fluorescence; normalized: DMSO 0%, oxytocin 100% | 320,000 compounds, 0.32% hits;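 active = activation above the mean of all tested compounds plus 3 SD, cutoff set per screening run, cut at about 20% in these data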;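 note: peak over basal fluorescence ratio from a 100 s FLIPR kinetic read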
OXTR potentiator – potentiates the human oxytocin receptor response; CHO-OTR cells, Fluo-8 calcium fluorescence, potentiator mode; 0% = oxytocin EC15, 100% = EC100; activation, % at 3 µM; 320,000 compounds, 0.061% hits;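 active = activation above that plate's cutoff, the mean activation of tested compounds plus 3 SD, cut at about 6.6% in these data, passing the limit was not always enough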;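 note: 100% uses oxytocin at 75 nM as the full agonist control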
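assay system = CHO-OTR cells, human receptor | schedule = compound 6 min at room temperature before oxytocin, 100 s read | detection = Fluo-8 intracellular calcium fluorescence, ex 470-495, em 515-575 nm | evaluation = normalized max/min fluorescence ratio, % activation | control set = EC15 oxytocin alone as 0%, 75 nM oxytocin (EC100) as 100%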
* marks the source's active call; other numbers are inactive results; ! = a repeat was not active.

`COc1ccc(CCN2CCC(Nc3nc4ccccc4n3Cc3ccc(F)cc3)CC2)cc1` gave zfTRPN1 agonist 1, V1R ag counter 37*, TRPML3 agonist 2, OXTR agonist 45* and OXTR potentiator -11.
For Cc1ccc(-c2noc(CCC(=O)NCCCN3CCN(c4cccc(Cl)c4)CC3)n2)cc1 the results were zfTRPN1 agonist 2, V1R ag counter 21*, TRPML3 agonist 2, OXTR agonist 31* and OXTR potentiator -21.
For Cc1ccc(C)c(Cn2nnc(C(=O)Nc3ccc4c(c3)OCCO4)c2N)c1 the results were V1R ag counter 29*, OXTR agonist 39* and OXTR potentiator -21.
For Fc1ccc(NC(=S)NNc2ncc(C(F)(F)F)cc2Cl)c(F)c1 the results were zfTRPN1 agonist 23*, V1R ag counter 15, TRPML3 agonist 14*, OXTR agonist 16 and OXTR potentiator -26.
Screening COc1ccccc1C(=O)NC(=S)NNC(=O)c1sc2ccccc2c1Cl returned zfTRPN1 agonist 3, V1R ag counter 25*, TRPML3 agonist 1, OXTR agonist 46* and OXTR potentiator -10.
Screening CC1=Nc2ccccc2/C1=C/c1sc(=N)n(-c2nccs2)c1O returned zfTRPN1 agonist 16, V1R ag counter 26*, TRPML3 agonist 8, OXTR agonist 23* and OXTR potentiator -11.
CCOC(=O)c1c(C)oc2ccc(O)c(CN(C)C)c12 was read as zfTRPN1 agonist 0, V1R ag counter 1, TRPML3 agonist 1, OXTR agonist 0 and OXTR potentiator -3.
COc1cccc(NC(=O)c2nnn(Cc3ccc(Br)cc3F)c2N)c1 was read as zfTRPN1 agonist 13, V1R ag counter 29*, TRPML3 agonist 6, OXTR agonist 27* and OXTR potentiator -12.
`O=C(O)c1ccccc1N/C=C\[N+](=O)[O-]` gave zfTRPN1 agonist -1, V1R ag counter 0, TRPML3 agonist 0, OXTR agonist 0 and OXTR potentiator -4.
COc1ccccc1C(=O)NNC(=S)NC(=O)c1cccs1 was read as V1R ag counter 51*, OXTR agonist 30* and OXTR potentiator -17.
For CCCOc1ccc(C(=O)NC(=S)NNC(=O)c2c(-c3ccccc3)noc2C)cc1 the results were zfTRPN1 agonist 99*, V1R ag counter 106*, TRPML3 agonist 52*, OXTR agonist 93* and OXTR potentiator -19.
Screening CCc1ccc(-c2nc(CN3CCC(C(=O)N4CCN(c5ccccn5)CC4)CC3)c(C)o2)cc1 returned zfTRPN1 agonist 0, V1R ag counter 14, TRPML3 agonist 1, OXTR agonist 17 and OXTR potentiator -11.
Screening CCCCCCCCCC[N+](C)(C)CC/C=C1/c2ccccc2Sc2ccc(Cl)cc21 returned V1R ag counter 37*, OXTR agonist 31* and OXTR potentiator -13.
`O=C(NC1CCCN(Cc2ccccc2F)C1)C1CCC1` (configuration not stated) gave V1R ag counter 0, OXTR agonist -1 and OXTR potentiator -12.
Screening Cc1c(C(=O)O)oc2c1/C(=N\O)CC(C)(C)C2 returned zfTRPN1 agonist 1, V1R ag counter 1, TRPML3 agonist 1, OXTR agonist -1 and OXTR potentiator -6.
`Cc1cc(=O)[nH]c(SCC(=O)Nc2ccccc2C)n1` gave zfTRPN1 agonist 20*, V1R ag counter 1, TRPML3 agonist 1, OXTR agonist 1 and OXTR potentiator -3.
For O=C(c1ccc(NS(=O)(=O)c2ccc(F)cc2)cc1)N1CCCCC1 the results were V1R ag counter 2, OXTR agonist 1 and OXTR potentiator -13.
Screening CCOC(=O)C1(CCOc2ccccc2)CCN(Cc2ccc3nonc3c2)CC1 returned zfTRPN1 agonist -2, V1R ag counter -1, TRPML3 agonist 1, OXTR agonist -2 and OXTR potentiator 1.
`COc1ccc(CCNCC(O)COc2cccc(Br)c2)cc1OC` (configuration not stated) gave zfTRPN1 agonist 2, V1R ag counter 1, TRPML3 agonist 2, OXTR agonist 0 and OXTR potentiator -4.
N#Cc1cn(-c2ccccc2)nc1-c1ccc2c(c1)OCCO2 was read as zfTRPN1 agonist -2, V1R ag counter 0, TRPML3 agonist 0, OXTR agonist -1 and OXTR potentiator -2.
Cc1c2cnn(CC(=O)N3CCOCC3)c(=O)c2c(C)n1Cc1ccccc1F was read as V1R ag counter 3, OXTR agonist 0 and OXTR potentiator -2.
`COc1ccc(N=Cc2sc(O)c3ccccc23)cc1` gave zfTRPN1 agonist 33*, V1R ag counter 77*, TRPML3 agonist 28*, OXTR agonist 58* and OXTR potentiator -25.
Screening COc1ccc(C2(C)NC(=O)N(CC(=O)Nc3cccnc3Cl)C2=O)cc1 (configuration not stated) returned V1R ag counter 5, OXTR agonist 7 and OXTR potentiator -3.
For O=C(NCc1ccco1)c1sc(=S)n2c1[nH]c(=O)c1ccccc12 the results were zfTRPN1 agonist 3, V1R ag counter 21*, TRPML3 agonist 1, OXTR agonist 24* and OXTR potentiator -11.
`Cc1c(O)cc2c(c1O)C(=O)CC(c1ccccc1)O2` (configuration not stated) gave V1R ag counter 48*, OXTR agonist 59* and OXTR potentiator -10.
`CC(C)NC(=O)c1ccc(C(C)C)cc1` gave zfTRPN1 agonist 1, V1R ag counter 1, TRPML3 agonist 1, OXTR agonist -1 and OXTR potentiator -7.
For COc1cc(NC(=O)c2ncn[nH]2)cc(OC)c1OC the results were zfTRPN1 agonist 2 and TRPML3 agonist 0.
CC(C)Cn1c(SCC(=O)N2CCOCC2)nc2ccccc2c1=O was read as V1R ag counter -1, OXTR agonist -1 and OXTR potentiator -3.

Screens deposited in PubChem BioAssay by The Scripps Research Institute Molecular Screening Center.
